Test results reported in ChEMBL document CHEMBL1153607, “Synthesis and anti-tumor activities of some new pyridines and pyrazolo[1,5-a]pyrimidines” (Eur J Med Chem, 2009).
≈ marks a conversion by molar mass, not a printed value. Calls of active or inactive are those of the source. The rule behind the calls is not given here.

How the values were obtained:
Format in all cases: functional, cell-based
HepG2 = assay: Antitumor activity against human HepG2 cells after 48 hrs by SRB assay; conditions: HepG2, 48 h
Outline: (§1)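 Cells seeded at 10⁴/well and left overnight to attach, then exposed to compound for 48 h at 37 °C, 5% CO₂, in triplicate wells per dose. Cells were fixed and stained with sulforhodamine B in acetic acid, washed four times with 1% acetic acid, and bound dye was extracted with tris–EDTA. Absorbance was read on an ELISA reader. IC50 (50% growth inhibition) was taken from the survival curve.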

MCF7 [1] = assay: Antitumor activity against human MCF7 cells assessed as decrease in survival fraction at 1 ug/ml by SRB assay
Outline: (§2)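 Monolayers seeded at 10⁴ cells/well were allowed to attach overnight, then treated with compound for 48 h at 37 °C, 5% CO₂, with triplicate wells per dose. Cells were fixed and stained with sulforhodamine B, washed with 1% acetic acid, and dye was solubilised in tris–EDTA before absorbance reading. Surviving fraction was plotted against compound concentration for each cell line.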

HCT-116 [2] = assay: Antitumor activity against human HCT116 cells after 48 hrs by SRB assay; conditions: HCT-116, 48 h; outline: as §1
MCF7 [3] = assay: Antitumor activity against human MCF7 cells after 48 hrs by SRB assay; conditions: MCF7, 48 h; outline: as §1
HeLa [4] = assay: Antitumor activity against human HeLa cells after 48 hrs by SRB assay; outline: as §1
MCF7 [5] = assay: Antitumor activity against human MCF7 cells assessed as decrease in survival fraction at > 2.5 ug/ml by SRB assay; outline: as §2
MCF7 [6] = assay: Antitumor activity against human MCF7 cells assessed as decrease in survival fraction at > 1 ug/ml by SRB assay; outline: as §2
HeLa [7] = assay: Antitumor activity against human HeLa cells assessed as decrease in survival fraction at 1 ug/ml by SRB assay; outline: as §2
HCT-116 [8] = assay: Antitumor activity against human HCT116 cells assessed as decrease in survival fraction at 1 ug/ml by SRB assay; outline: as §2

Row | IC50 (HepG2) [µg/mL] | IC50 (HCT-116 [2]) [µg/mL] | IC50 (MCF7 [3]) [µg/mL] | IC50 (HeLa [4]) [µg/mL] | Compound | Activity (MCF7 [1]) | Activity (MCF7 [5]) | Activity (MCF7 [6]) | Activity (HeLa [7]) | Activity (HCT-116 [8])
1 | 1.01 (≈ 3.85 µM) | 0.49 (≈ 1.87 µM) | 0.34 (≈ 1.3 µM) | 0.6 (≈ 2.29 µM) | N#Cc1ccc(-c2ccc3ccccc3c2)[nH]c1=S | Active | Active | Active |  | 
2 | 1.88 (≈ 3.84 µM) | 0.54 (≈ 1.1 µM) | 0.74 (≈ 1.51 µM) | 0.4 (≈ 0.816 µM) | O=C(Nc1ccc(Cl)cc1)c1c(Nc2ccccc2)nn2ccc(-c3ccc4ccccc4c3)nc12 | Active | Active | Active | Active | Active
